Measured values taken from the M2OR odorant receptor database.

Assays:
Settings in all cases: stereoisomer not certain
UniProt L7MU75 = target: T1, UniProt L7MU75
T1 sequence (whole entry): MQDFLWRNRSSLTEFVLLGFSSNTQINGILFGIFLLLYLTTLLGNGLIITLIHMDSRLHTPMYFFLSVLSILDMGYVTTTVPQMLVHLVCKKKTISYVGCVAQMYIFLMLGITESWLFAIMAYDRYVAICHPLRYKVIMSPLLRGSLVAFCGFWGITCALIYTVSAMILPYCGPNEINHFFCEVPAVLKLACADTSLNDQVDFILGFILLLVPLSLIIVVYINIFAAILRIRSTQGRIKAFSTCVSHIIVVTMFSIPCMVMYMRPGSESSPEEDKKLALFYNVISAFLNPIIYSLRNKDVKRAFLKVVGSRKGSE
Method in brief: (§1)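 Values were gathered from published papers (main text and supplementary material), with extra details requested from the original authors when needed, and checked for typos and inconsistencies. Each receptor–molecule pair is called responsive (active) if the original authors judged the measured signal statistically different from baseline, and non-responsive (inactive) otherwise. Assay methods varied by source, often transient mammalian cell-line luciferase assays. Recorded details include cell line, G-protein, co-transfected protein and tags.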

UniProt L7N210 = target: T2, UniProt L7N210
T2 sequence (whole entry): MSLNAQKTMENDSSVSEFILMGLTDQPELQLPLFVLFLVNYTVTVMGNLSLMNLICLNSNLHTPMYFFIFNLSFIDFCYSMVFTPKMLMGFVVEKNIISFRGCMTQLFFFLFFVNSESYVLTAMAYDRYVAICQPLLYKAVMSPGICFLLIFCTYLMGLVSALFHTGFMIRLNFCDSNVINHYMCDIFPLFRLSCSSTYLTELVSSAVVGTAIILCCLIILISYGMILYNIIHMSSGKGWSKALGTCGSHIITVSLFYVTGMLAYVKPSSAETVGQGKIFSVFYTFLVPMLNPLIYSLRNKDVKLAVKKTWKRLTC
Method in brief: as §1

UniProt Q3KPB0 = target: T3, UniProt Q3KPB0
T3 sequence (whole entry): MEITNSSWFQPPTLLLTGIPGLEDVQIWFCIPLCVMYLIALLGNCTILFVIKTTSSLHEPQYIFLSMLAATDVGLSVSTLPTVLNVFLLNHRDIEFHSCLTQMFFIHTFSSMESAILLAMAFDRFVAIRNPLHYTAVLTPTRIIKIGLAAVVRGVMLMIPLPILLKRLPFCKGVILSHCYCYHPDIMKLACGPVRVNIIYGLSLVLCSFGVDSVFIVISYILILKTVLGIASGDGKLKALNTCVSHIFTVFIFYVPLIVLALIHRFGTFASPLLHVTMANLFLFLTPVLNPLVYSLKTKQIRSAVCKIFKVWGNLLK
Method in brief: as §1

UniProt Q3U0P3 = target: T4, UniProt Q3U0P3
T4 sequence (whole entry): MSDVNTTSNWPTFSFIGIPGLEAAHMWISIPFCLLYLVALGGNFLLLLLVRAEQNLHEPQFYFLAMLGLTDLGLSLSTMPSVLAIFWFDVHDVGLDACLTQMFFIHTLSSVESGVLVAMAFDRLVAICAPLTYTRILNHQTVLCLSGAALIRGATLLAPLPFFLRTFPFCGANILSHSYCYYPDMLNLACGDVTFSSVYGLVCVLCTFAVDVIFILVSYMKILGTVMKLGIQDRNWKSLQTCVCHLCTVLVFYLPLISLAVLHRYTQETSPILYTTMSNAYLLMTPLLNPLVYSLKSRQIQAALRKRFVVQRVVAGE
Method in brief: as §1

UniProt Q7TQU8 = target: T5, UniProt Q7TQU8
T5 sequence (whole entry): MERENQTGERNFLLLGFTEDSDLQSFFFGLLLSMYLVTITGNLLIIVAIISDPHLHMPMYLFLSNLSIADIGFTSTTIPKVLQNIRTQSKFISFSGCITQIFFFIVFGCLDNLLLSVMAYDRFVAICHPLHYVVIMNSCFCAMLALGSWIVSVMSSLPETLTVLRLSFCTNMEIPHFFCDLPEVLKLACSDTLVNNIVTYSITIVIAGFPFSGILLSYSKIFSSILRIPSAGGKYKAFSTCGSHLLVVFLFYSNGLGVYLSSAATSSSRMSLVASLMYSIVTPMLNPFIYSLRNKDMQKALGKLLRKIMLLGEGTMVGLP
Method in brief: as §1

UniProt Q7TR79 = target: T6, UniProt Q7TR79
T6 sequence (whole entry): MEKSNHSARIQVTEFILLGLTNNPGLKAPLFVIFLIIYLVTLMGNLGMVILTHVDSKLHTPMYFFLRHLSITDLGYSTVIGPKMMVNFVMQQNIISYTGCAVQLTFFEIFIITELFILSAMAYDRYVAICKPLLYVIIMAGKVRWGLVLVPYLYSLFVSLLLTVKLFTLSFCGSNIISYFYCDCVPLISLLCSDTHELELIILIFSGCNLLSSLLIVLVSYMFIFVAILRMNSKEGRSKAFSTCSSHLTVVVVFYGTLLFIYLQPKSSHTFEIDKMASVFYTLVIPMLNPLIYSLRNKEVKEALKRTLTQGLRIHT
Method in brief: as §1

SMILES | odorant receptor agonist call (UniProt L7MU75) | odorant receptor agonist call (UniProt L7N210) | odorant receptor agonist call (UniProt Q3KPB0) | odorant receptor agonist call (UniProt Q3U0P3) | odorant receptor agonist call (UniProt Q7TQU8) | odorant receptor agonist call (UniProt Q7TR79)
CC(=O)C1(C)CC2=C(CCCC2(C)C)CC1C (stereo unspecified) | inactive | inactive | inactive | inactive | inactive | inactive
O=C(O)CCCCCCCCC(=O)O | inactive | inactive | inactive | inactive | inactive | inactive
CCCCCCCOC(=O)C(C)C | inactive | inactive | inactive | inactive | inactive | inactive
CC(=O)C=CC1=C(C)CCCC1(C)C | inactive | inactive | inactive | inactive | inactive | inactive
CCCCCCC(=O)OCCCC | inactive | inactive | inactive | inactive | inactive | inactive
CCCCCCCCCC=CC=O | inactive | inactive | inactive | inactive | inactive | inactive
CC1CCC(C(C)C)C(=O)C1 (stereo unspecified) | inactive | inactive | inactive | inactive | inactive | inactive
Cc1ccc(OC(=O)C(C)C)cc1 | inactive | inactive | inactive | inactive | inactive | inactive
C=C(C)C1CCC2(C)OC2C1 (stereo unspecified) | inactive | inactive | inactive | inactive | inactive | inactive
CC(=O)OC1(C)CCC23CC1C(C)(C)C2CCC3C (stereo unspecified) | inactive | inactive | inactive | active | active | inactive
CC(C)CS | inactive | inactive | inactive | inactive | inactive | inactive
